This is an account of results in ChEMBL document CHEMBL3351274, “Sensitization of tumor necrosis factor-related apoptosis-inducing ligand (TRAIL)-resistant primary prostate cancer cells by isoegomaketone from Perilla frutescens” (J Nat Prod, 2014).

Test [1] is described as follows: Induction of apoptosis in human RC-58T/h/SA#4 cells assessed as Bcl-2 activation at 20 uM after 24 hrs by immunoblotting analysis relative to untreated control. It is filed as functional. Summed up: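 Cells grown in DMEM/10% FBS at 37 °C, 5% CO2, then treated 24 h with compound (20 μM) with or without TRAIL (100 ng/mL). Whole lysates were used for Bax and Bcl-2. Cytosolic and mitochondrial fractions were prepared with a mitochondria isolation kit for AIF and cytochrome c. Blotting used 10 μg protein/lane, 12% SDS-PAGE, nitrocellulose, overnight primary antibody at 4 °C and ECL detection.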
Background: Immunoblotting shows a protein as a band on a membrane.

For test [2], the species on record is Homo sapiens. Description: Sensitization of TRAIL-induced apoptosis in human RC-58T/h/SA#4 cells assessed as AIF level in mitochondria at 20 uM after 24 hrs by immunoblotting analysis relative to untreated control. Type of test: functional, cell-based. Summed up: (§1)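 Cells given 20 μM compound and/or 100 ng/mL TRAIL for 24 h. Mitochondrial and cytosolic fractions prepared with a mitochondria isolation kit. Fractions resolved by 12% SDS-PAGE at 10 μg/lane and immunoblotted with anti-cytochrome c or anti-AIF overnight at 4 °C, then HRP secondary and ECL detection.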

For test [3], the species on record is Homo sapiens. Description: Sensitization of TRAIL-induced apoptosis in human RC-58T/h/SA#4 cells assessed as cytochrome C level in mitochondria at 20 uM after 24 hrs by immunoblotting analysis relative to untreated control. It is filed as functional, cell-based. The procedure, abridged:
as §1

Test [4] in a line: Induction of apoptosis in human RC-58T/h/SA#4 cells assessed as DR4 expression at 5 uM after 24 hrs by immunoblotting analysis relative to untreated control. It is filed as functional.
The nature of test [5]: Induction of apoptosis in human RC-58T/h/SA#4 cells assessed as DR4 expression at 40 uM after 24 hrs by immunoblotting analysis relative to untreated control. Type of test: functional.
The nature of test [6]: Induction of apoptosis in human RC-58T/h/SA#4 cells assessed as DR4 expression at 20 uM after 3 hrs by immunoblotting analysis relative to untreated control. It is filed as functional.
The nature of test [7]: Induction of apoptosis in human RC-58T/h/SA#4 cells assessed as DR4 expression at 20 uM after 6 hrs by immunoblotting analysis relative to untreated control. Type of test: functional.
Test [8] in a line: Induction of apoptosis in human RC-58T/h/SA#4 cells assessed as DR4 expression at 20 uM after 24 hrs by immunoblotting analysis relative to untreated control. Type of test: functional.
The nature of test [9]: Induction of apoptosis in human RC-58T/h/SA#4 cells assessed as DR5 expression at 20 uM after 6 hrs by immunoblotting analysis relative to untreated control. It is filed as functional.
Test [10] in a line: Induction of apoptosis in human RC-58T/h/SA#4 cells assessed as DR5 expression at 20 uM after 12 hrs by immunoblotting analysis relative to untreated control. It is filed as functional.
Test [11] can be described thus: Sensitization of TRAIL-induced apoptosis in human RC-58T/h/SA#4 cells assessed as accumulation at Sub-G1 phase at 20 uM after 24 hrs by annexin-V/propidium iodide staining-based flow cytometry in presence of Dr5 Fc chimera (reference value: 4.8%). It is filed as functional. On the technique in general: A flow cytometer gives signals particle by particle.
Test [12] is described as follows: Sensitization of TRAIL-induced apoptosis in human RC-58T/h/SA#4 cells assessed as PARP cleavage at 20 uM after 24 hrs by immunoblotting analysis relative to untreated control. Type of test: functional. The procedure, abridged: (§2)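 Cells seeded at 5 × 10^4 cells/mL and cultured 24 h, then given 20 μM compound and/or 100 ng/mL TRAIL for 24 h. Whole-cell lysate made in Tris/NaCl/EDTA/NaF/pyrophosphate/PMSF/aprotinin buffer, 30 min on ice, protein measured by BCA. 12% SDS-PAGE at 10 μg/lane, nitrocellulose blot, primary antibodies (caspase-3, -8, -9, Bax, Bcl-2, PARP) overnight at 4 °C, HRP secondary, ECL.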

Test [13] is described as follows: Sensitization of TRAIL-induced apoptosis in human RC-58T/h/SA#4 cells assessed as PARP cleavage at 20 uM after 24 hrs by immunoblotting analysis in presence of Dr5 Fc chimera relative to untreated control. Type of test: functional. The procedure, abridged:
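Cells pretreated 2 h with 100 ng/mL DR5 Fc chimera, then given 20 μM compound and/or 100 ng/mL TRAIL for 24 h. Total lysates immunoblotted (12% SDS-PAGE, nitrocellulose) for caspase-3, -8, -9 and PARP cleavage, with HRP secondary and ECL detection.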

The species named for test [14] is Homo sapiens. Put plainly: Induction of apoptosis in human RC-58T/h/SA#4 cells assessed as p53 expression after 3 to 24 hrs by immunoblotting analysis relative to untreated control. It is filed as functional, cell-based. The procedure, abridged: (§3)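 RC-58T/h/SA#4 cells seeded at 5 × 10^4 cells/mL and cultured 24 h, then given compound across a concentration series or at fixed dose over a time course. Lysates were quantified by BCA. 10 μg protein/lane run on 12% SDS-PAGE and transferred to nitrocellulose. Blots probed for p53, CHOP and β-actin with HRP secondary and ECL.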

A short description of test [15]: Induction of apoptosis in human RC-58T/h/SA#4 cells assessed as p53 expression at 2.5 uM after 24 hrs by immunoblotting analysis relative to untreated control. It is filed as functional. The procedure, abridged: as §3
Test [16] can be described thus: Induction of apoptosis in human RC-58T/h/SA#4 cells assessed as CHOP expression at 20 uM after 24 hrs by immunoblotting analysis relative to untreated control. It is filed as functional. Summed up:
as §3

Test [17] can be described thus: Induction of apoptosis in human RC-58T/h/SA#4 cells assessed as p53 expression at 20 uM after 12 hrs by immunoblotting analysis relative to untreated control. Type of test: functional. The procedure, abridged:
as §3

The nature of test [18]: Induction of ROS generation in human RC-58T/h/SA#4 cells at 20 uM after 30 mins by flow cytometry (reference value: 1.9%). It is filed as functional.
Test [19] is filed under the species Homo sapiens. Description: Sensitization of TRAIL-induced apoptosis in human RC-58T/h/SA#4 cells at 20 uM after 24 hrs by annexin-V/propidium iodide staining-based flow cytometry relative to control. It is filed as functional, cell-based. The procedure, abridged:
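RC-58T/h/SA#4 cells seeded at 1 × 10^5 cells/mL in 6-well plates and given 20 μM compound and/or 100 ng/mL TRAIL for 24 h. Cells washed in ice-cold PBS, labelled with annexin V Alexa Fluor 488 for 30 min at 4 °C in the dark, then with PI. Annexin V-positive fraction counted by flow cytometry; three independent experiments, means ± SD, Student's t-test.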

Test [20] is described as follows: Sensitization of TRAIL-induced apoptosis in human RC-58T/h/SA#4 cells assessed as procaspase-3 activation at 20 uM after 24 hrs by immunoblotting analysis relative to untreated control. Type of test: functional. The procedure, abridged:
as §2

Test [21] in a line: Sensitization of TRAIL-induced apoptosis in human RC-58T/h/SA#4 cells assessed as Bax activation at 20 uM after 24 hrs by immunoblotting analysis relative to untreated control. It is filed as functional. The procedure, abridged: as §2
The nature of test [22]: Induction of apoptosis in human RC-58T/h/SA#4 cells assessed as procaspase-9 activation at 20 uM after 24 hrs by immunoblotting analysis relative to untreated control. Type of test: functional. Summed up: as §2
Test [23] can be described thus: Induction of apoptosis in human RC-58T/h/SA#4 cells assessed as procaspase-3 activation at 20 uM after 24 hrs by immunoblotting analysis relative to untreated control. It is filed as functional. Summed up:
as §2

Test [24] is filed under the species Homo sapiens. Put plainly: Sensitization of TRAIL-induced apoptosis in human RC-58T/h/SA#4 cells assessed as cell viability at 20 uM after 24 hrs by SRB assay in presence of NAC. (The SRB assay estimates cell density from bound dye.)

Activity calls are given as the source filed them. The calls are words filed in the database; no cut-off is given here.

Turning to `CC(C)/C=C/C(=O)c1ccoc1`, the Ratio in test [1] is 0.7; in test [2], 0.3; in [3], 0.5; in [4], 1.1; in test [5], 1.1; in test [6] it was 1.2. Further, the Ratio in test [7] amounted to 1.1; in test [8], 1; in test [9] it was 1.3; in test [10] it was 1.3; in test [12], 0.7; in test [13], 1. Further, the Ratio in [15] worked out at 1.2; in test [16], 1.8; in [17], 1.8; in [20], 0.4; in test [21], 1.8; in test [22] it was 0.8. Also, in [23], the Ratio is recorded as 1. For the same compound, the Activity in test [11] is 14.3%; in test [14], “Dose-dependent effect”; in test [18], 2.9%. Also, the outcome in test [19] was Active. Also, in test [24], the outcome was inactive.
